Source: ChEMBL document CHEMBL1138512, “A class of 2,4-bisanilinopyrimidine Aurora A inhibitors with unusually high selectivity against Aurora B” (J Med Chem, 2009)
Values belong to the molecule of their own block, whether it stands above or below them.

Columns and labels:
[1] = molecular target: T1, Aurora kinase A (Homo sapiens, UniProt O14965); test: Inhibition of N-terminal flag-tagged Aurora A expressed in Escherichia coli BL21-DE3 by ELISA
T1 sequence (O14965 whole entry): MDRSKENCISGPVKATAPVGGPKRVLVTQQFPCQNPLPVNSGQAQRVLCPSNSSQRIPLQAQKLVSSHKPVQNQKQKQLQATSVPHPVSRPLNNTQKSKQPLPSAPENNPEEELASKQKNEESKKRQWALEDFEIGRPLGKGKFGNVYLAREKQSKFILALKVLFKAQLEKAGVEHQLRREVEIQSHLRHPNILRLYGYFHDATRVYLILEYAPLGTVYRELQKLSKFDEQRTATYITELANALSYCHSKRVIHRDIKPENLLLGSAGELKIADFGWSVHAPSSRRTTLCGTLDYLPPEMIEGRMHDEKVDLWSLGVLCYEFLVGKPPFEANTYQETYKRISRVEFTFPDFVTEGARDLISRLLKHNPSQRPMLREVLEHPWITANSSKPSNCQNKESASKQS

[2] = tested on: HCT-116; test: Antiproliferative activity against human HCT116 cells after 4 days by celltiter assay; type: functional, cell-based; settings: HCT-116, 96 h
[3] = molecular target: T2, Aurora kinase B (Homo sapiens, UniProt Q96GD4); test: Inhibition of Aurora B in human HCT116 cells assessed as complete loss of phospho-histone H3 staining by immunofluorescence assay
T2 sequence (Q96GD4 whole entry): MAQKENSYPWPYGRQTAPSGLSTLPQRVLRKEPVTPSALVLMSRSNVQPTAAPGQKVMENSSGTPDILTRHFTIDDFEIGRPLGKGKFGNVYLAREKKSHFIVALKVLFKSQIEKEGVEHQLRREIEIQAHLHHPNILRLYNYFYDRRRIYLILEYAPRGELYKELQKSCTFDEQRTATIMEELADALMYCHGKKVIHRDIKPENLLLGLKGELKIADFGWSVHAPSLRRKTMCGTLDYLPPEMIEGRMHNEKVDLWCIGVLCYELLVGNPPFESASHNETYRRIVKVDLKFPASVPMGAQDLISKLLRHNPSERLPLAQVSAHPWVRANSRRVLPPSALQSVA

[4] = molecular target: T2, Aurora kinase B; test: Inhibition of Aurora B in human HT29 cells assessed as complete loss of phospho-histone H3 staining by immunofluorescence assay; type: cell-based, HT-29
Method in brief: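 Immunofluorescence for phospho-S10 histone H3 in HCT116 or HT29 cells, scored visually. Value taken as the lowest inhibitor concentration giving complete loss of staining, so it lies above the IC50. Units µM.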

[5] = molecular target: T2, Aurora kinase B; test: Inhibition of N-terminal flag-tagged Aurora B expressed in Escherichia coli BL21-DE3 by ELISA
[6] = tested on: HT-29; test: Antiproliferative activity against human HT-29 cells after 4 days by celltiter assay; type: functional, cell-based; settings: HT-29, 96 h
[7] = molecular target: Proto-oncogene tyrosine-protein kinase receptor Ret (Homo sapiens) (UniProt P07949); test: Inhibition of human Ret at 1 uM assessed as residual enzyme activity
[8] = molecular target: RAC-alpha serine/threonine-protein kinase (Homo sapiens) (UniProt P31749); test: Inhibition of human PKBalpha at 1 uM assessed as residual enzyme activity
RAC-alpha serine/threonine-protein kinase (Homo sapiens), sequence (P31749 whole entry): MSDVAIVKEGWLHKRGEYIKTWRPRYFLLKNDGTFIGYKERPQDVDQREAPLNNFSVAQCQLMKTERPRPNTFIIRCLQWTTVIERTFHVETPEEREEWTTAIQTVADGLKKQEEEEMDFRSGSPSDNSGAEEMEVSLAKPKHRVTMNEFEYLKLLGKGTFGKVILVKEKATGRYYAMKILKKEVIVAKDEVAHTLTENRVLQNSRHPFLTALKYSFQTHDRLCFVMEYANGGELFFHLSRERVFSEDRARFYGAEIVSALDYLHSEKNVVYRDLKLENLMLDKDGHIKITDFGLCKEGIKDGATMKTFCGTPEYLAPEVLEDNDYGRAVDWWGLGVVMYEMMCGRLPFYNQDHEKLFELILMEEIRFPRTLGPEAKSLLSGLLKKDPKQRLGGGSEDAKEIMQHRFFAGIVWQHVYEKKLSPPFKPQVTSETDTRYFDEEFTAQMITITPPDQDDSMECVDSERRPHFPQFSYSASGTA

[9] = molecular target: RAC-gamma serine/threonine-protein kinase (Homo sapiens) (UniProt Q9Y243); test: Inhibition of human PKBgamma at 1 uM assessed as residual enzyme activity
[10] = molecular target: Cyclin-dependent kinase 1/cyclin B1 (Homo sapiens) (UniProt P06493+P14635); test: Inhibition of human CDK1/cyclin B at 1 uM assessed as residual enzyme activity
[11] = molecular target: RAF proto-oncogene serine/threonine-protein kinase (Homo sapiens) (UniProt P04049); test: Inhibition of human c-RAF at 1 uM assessed as residual enzyme activity
[12] = molecular target: BDNF/NT-3 growth factors receptor (Homo sapiens) (UniProt Q16620); test: Inhibition of human TrkB at 1 uM assessed as residual enzyme activity
[13] = molecular target: Mitogen-activated protein kinase 8 (Homo sapiens) (UniProt P45983); test: Inhibition of human JNK1alpha1 at 1 uM assessed as residual enzyme activity
[14] = molecular target: Casein kinase II (Homo sapiens) (UniProt P67870+P68400+P19784); test: Inhibition of human CK2 at 1 uM assessed as residual enzyme activity; type: protein-complex assay
[15] = molecular target: T3, Cyclin-dependent kinase 2 (Homo sapiens, UniProt P24941); test: Inhibition of CDK2/cyclin A
[16] = molecular target: T3, Cyclin-dependent kinase 2; test: Inhibition of human CDK2/cyclin E at 1 uM assessed as residual enzyme activity
[17] = molecular target: Dual specificity mitogen-activated protein kinase kinase 1 (Homo sapiens) (UniProt Q02750); test: Inhibition of human MEK1 at 1 uM assessed as residual enzyme activity
[18] = molecular target: Tyrosine-protein kinase ABL2 (Mus musculus) (UniProt Q4JIM5); test: Inhibition of mouse ARG at 1 uM assessed as residual enzyme activity
[19] = molecular target: Platelet-derived growth factor receptor beta (Homo sapiens) (UniProt P09619); test: Inhibition of human PDGFRbeta at 1 uM assessed as residual enzyme activity
[20] = molecular target: Aurora kinase A (Homo sapiens) (UniProt O14965); test: Inhibition of human Aurora A at 1 uM assessed as residual enzyme activity
[21] = molecular target: Tyrosine-protein kinase receptor UFO (Homo sapiens) (UniProt P30530); test: Inhibition of human Axl at 1 uM assessed as residual enzyme activity
[22] = molecular target: Tyrosine-protein kinase ABL1 (Mus musculus) (UniProt P00520); test: Inhibition of mouse ABL at 1 uM assessed as residual enzyme activity
[23] = molecular target: Tyrosine-protein kinase ZAP-70 (Homo sapiens) (UniProt P43403); test: Inhibition of human ZAP-70 at 1 uM assessed as residual enzyme activity
[24] = molecular target: RAC-beta serine/threonine-protein kinase (Homo sapiens) (UniProt P31751); test: Inhibition of human PKBbeta at 1 uM assessed as residual enzyme activity
[25] = molecular target: Fibroblast growth factor receptor 3 (Homo sapiens) (UniProt P22607); test: Inhibition of human FGFR3 at 1 uM assessed as residual enzyme activity
Fibroblast growth factor receptor 3 (Homo sapiens), sequence (P22607 23-806 limits assumed): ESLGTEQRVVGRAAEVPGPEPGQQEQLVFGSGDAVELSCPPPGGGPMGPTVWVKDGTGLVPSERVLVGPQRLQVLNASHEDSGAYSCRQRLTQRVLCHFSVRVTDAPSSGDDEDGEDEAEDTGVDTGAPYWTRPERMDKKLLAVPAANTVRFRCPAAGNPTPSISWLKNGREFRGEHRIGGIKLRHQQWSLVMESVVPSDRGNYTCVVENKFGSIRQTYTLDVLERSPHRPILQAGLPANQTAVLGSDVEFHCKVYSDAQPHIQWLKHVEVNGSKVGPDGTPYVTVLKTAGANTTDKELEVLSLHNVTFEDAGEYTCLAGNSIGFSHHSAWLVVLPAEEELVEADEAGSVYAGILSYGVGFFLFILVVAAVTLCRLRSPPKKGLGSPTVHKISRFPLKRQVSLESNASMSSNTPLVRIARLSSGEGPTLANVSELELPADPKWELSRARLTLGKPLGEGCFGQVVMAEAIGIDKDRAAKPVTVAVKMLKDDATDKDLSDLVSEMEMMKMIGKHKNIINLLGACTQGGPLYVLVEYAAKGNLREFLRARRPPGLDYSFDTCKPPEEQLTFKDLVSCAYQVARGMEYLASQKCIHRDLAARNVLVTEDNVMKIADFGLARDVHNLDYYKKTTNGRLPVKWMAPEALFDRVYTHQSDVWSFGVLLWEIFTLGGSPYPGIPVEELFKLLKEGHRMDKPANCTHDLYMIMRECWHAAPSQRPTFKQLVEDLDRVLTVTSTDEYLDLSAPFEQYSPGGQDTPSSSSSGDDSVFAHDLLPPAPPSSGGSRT

[26] = organism: Homo sapiens; test: Inhibition of human PKA at 1 uM assessed as residual enzyme activity
[27] = molecular target: Hepatocyte growth factor receptor (Homo sapiens) (UniProt P08581); test: Inhibition of human Met at 1 uM assessed as residual enzyme activity
[28] = molecular target: Ribosomal protein S6 kinase beta-1 (Homo sapiens) (UniProt P23443); test: Inhibition of human p70S6K at 1 uM assessed as residual enzyme activity
[29] = molecular target: Glycogen synthase kinase-3 beta (Homo sapiens) (UniProt P49841); test: Inhibition of human GSK3-beta at 1 uM assessed as residual enzyme activity
Glycogen synthase kinase-3 beta (Homo sapiens), sequence (P49841 whole entry, looked up): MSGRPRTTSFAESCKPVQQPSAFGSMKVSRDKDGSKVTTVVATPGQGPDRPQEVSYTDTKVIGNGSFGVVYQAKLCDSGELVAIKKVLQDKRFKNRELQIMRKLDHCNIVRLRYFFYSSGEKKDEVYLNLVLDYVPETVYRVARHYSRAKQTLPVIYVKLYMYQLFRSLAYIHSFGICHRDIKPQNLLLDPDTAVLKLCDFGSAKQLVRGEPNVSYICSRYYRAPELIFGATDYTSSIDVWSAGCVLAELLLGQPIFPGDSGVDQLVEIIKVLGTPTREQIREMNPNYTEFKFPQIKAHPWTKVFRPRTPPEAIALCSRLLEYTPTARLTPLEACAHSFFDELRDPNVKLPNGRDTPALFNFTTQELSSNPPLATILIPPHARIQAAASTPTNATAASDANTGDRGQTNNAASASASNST

[30] = molecular target: Epidermal growth factor receptor (Homo sapiens) (UniProt P00533); test: Inhibition of human EGFR at 1 uM assessed as residual enzyme activity
[31] = molecular target: Tyrosine-protein kinase CSK (Homo sapiens) (UniProt P41240); test: Inhibition of human CSK at 1 uM assessed as residual enzyme activity
Tyrosine-protein kinase CSK (Homo sapiens), sequence (P41240 2-450 limits assumed): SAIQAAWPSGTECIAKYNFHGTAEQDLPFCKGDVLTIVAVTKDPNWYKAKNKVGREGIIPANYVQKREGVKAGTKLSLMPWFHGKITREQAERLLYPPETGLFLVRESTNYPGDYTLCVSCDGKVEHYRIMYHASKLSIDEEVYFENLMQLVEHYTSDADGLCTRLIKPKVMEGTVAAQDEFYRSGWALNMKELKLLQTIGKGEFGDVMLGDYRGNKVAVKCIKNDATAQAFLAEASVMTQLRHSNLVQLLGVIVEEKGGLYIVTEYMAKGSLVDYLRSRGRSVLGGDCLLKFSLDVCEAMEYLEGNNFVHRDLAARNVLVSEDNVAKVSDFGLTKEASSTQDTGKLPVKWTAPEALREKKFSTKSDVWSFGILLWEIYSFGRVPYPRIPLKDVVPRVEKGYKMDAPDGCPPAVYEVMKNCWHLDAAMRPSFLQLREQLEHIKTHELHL

[32] = molecular target: Tyrosine-protein kinase Lck (Homo sapiens) (UniProt P06239); test: Inhibition of human Lck at 1 uM assessed as residual enzyme activity
Tyrosine-protein kinase Lck (Homo sapiens), sequence (P06239 2-509 limits assumed): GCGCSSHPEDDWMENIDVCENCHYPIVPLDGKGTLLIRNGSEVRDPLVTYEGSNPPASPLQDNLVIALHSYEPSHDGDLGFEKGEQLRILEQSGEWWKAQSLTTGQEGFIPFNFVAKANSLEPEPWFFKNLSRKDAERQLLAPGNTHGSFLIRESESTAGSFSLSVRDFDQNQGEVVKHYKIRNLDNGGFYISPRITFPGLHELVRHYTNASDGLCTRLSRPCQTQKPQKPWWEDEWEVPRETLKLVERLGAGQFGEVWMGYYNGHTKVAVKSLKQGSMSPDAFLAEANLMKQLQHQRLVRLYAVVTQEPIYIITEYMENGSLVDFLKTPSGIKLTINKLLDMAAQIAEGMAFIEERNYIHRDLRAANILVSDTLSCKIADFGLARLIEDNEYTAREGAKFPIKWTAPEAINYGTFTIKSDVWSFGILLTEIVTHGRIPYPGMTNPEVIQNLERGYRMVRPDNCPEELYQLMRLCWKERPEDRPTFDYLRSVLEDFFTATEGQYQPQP

[33] = molecular target: Ephrin type-B receptor 2 (Homo sapiens) (UniProt P29323); test: Inhibition of human EphB2 at 1 uM assessed as residual enzyme activity
Ephrin type-B receptor 2 (Homo sapiens), sequence (P29323 whole entry): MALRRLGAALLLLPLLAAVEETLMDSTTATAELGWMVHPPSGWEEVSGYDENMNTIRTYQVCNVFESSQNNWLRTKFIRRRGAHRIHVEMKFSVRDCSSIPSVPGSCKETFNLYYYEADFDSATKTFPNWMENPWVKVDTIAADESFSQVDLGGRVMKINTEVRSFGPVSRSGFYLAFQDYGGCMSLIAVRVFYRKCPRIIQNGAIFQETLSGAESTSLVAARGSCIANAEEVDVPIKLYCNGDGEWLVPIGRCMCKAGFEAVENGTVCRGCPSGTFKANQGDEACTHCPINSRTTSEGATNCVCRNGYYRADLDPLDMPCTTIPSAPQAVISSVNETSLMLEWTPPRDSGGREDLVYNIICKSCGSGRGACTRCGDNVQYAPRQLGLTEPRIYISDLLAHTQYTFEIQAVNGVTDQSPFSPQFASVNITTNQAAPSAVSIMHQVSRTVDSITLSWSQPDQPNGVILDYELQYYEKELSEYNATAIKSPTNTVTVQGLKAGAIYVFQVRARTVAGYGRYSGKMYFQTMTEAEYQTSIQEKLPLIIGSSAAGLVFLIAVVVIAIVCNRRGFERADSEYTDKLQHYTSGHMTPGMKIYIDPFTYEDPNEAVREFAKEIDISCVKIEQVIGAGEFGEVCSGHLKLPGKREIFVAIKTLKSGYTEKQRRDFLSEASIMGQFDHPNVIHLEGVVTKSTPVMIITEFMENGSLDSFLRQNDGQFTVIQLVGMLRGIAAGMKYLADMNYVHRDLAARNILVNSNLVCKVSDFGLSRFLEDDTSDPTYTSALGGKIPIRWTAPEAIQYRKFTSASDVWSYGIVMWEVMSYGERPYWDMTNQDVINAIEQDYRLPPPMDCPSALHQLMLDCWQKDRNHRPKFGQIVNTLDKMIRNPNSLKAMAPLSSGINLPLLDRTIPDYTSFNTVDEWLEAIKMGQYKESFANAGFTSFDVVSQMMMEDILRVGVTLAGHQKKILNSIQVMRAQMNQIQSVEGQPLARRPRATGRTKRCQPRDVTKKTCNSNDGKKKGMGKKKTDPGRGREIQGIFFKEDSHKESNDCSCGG

[34] = molecular target: Proto-oncogene tyrosine-protein kinase Src (Homo sapiens) (UniProt P12931); test: Inhibition of human c-SRC at 1 uM assessed as residual enzyme activity
[35] = molecular target: T1, Aurora kinase A; test: Inhibition of Aurora A in human HCT116 cells assessed as complete loss of phospho-Aurora A staining in centrosomes by immunofluorescence assay; type: cell-based, HCT-116
[36] = molecular target: Receptor-type tyrosine-protein kinase FLT3 (Homo sapiens) (UniProt P36888); test: Inhibition of human Flt3 at 1 uM assessed as residual enzyme activity
Receptor-type tyrosine-protein kinase FLT3 (Homo sapiens), sequence (P36888 whole entry): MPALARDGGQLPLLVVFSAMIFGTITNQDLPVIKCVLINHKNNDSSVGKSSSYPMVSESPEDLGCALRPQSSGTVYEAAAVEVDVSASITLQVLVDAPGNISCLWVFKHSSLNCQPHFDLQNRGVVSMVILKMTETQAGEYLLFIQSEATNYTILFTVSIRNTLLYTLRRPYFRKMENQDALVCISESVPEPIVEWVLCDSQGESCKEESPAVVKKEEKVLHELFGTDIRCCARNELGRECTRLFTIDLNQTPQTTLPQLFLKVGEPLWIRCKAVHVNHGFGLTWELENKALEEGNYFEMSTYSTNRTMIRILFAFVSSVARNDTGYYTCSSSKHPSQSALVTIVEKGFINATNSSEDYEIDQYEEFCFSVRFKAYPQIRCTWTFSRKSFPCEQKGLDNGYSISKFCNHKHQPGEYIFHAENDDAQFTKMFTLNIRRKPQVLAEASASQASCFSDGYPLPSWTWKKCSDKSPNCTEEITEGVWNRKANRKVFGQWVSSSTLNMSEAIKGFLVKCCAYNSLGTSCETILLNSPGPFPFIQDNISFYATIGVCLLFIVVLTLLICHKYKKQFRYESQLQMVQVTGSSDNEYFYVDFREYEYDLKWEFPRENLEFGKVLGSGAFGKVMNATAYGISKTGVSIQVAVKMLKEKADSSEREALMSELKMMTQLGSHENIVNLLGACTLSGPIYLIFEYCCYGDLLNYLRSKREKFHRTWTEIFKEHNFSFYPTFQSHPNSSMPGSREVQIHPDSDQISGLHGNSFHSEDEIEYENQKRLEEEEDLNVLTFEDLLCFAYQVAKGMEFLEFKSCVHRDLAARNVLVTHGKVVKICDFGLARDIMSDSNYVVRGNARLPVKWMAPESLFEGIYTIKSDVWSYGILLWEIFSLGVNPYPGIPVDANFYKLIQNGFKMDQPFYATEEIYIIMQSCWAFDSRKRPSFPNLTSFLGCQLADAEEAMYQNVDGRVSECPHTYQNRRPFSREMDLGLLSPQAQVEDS

[37] = molecular target: Serine/threonine-protein kinase Chk1 (Homo sapiens) (UniProt O14757); test: Inhibition of human CHK1 at 1 uM assessed as residual enzyme activity
[38] = molecular target: Insulin receptor (Homo sapiens) (UniProt P06213); test: Inhibition of human insulin receptor at 1 uM assessed as residual enzyme activity

SMILES: Fc1ccc(Nc2ncc(F)c(Nc3ccc(F)cc3)n2)cc1
IC50 [1]: 0.2 µM

SMILES: O=C(Nc1ccc(Cl)cc1)c1ccc(Nc2nc(Nc3ccc(O)cc3)ncc2F)cc1
IC50 [1]: 0.064 µM

SMILES: Oc1ccc(Nc2cc(Cl)nc(Nc3ccc(O)cc3)n2)cc1
IC50 [1]: > 17 µM

SMILES: NC(=O)c1ccc(Nc2nc(Nc3ccc(O)cc3)ncc2F)cc1
IC50 [1]: 0.16 µM

SMILES: COc1ccccc1NC(=O)c1ccc(Nc2nc(Nc3ccc(O)cc3)ncc2F)cc1
IC50 [1]: 0.078 µM

SMILES: CCCc1cnc(Nc2ccc(O)cc2)nc1Nc1ccc(O)cc1
IC50 [1]: 11 µM

SMILES: Cc1cccc(Nc2ncc(F)c(Nc3cccc(C)c3)n2)c1
IC50 [1]: 0.68 µM

SMILES: O=C(Nc1cccc(Cl)c1)c1ccc(Nc2nc(Nc3ccc(O)cc3)ncc2F)cc1
IC50 [1]: 0.14 µM

SMILES: Cc1cc(Nc2ccc(O)cc2)nc(Nc2ccc(O)cc2)n1
IC50 [1]: > 17 µM

SMILES: COc1cccc(Nc2nc(Nc3ccc(O)cc3)ncc2F)c1
IC50 [1]: 0.26 µM

SMILES: O=C(Nc1ccc(Nc2nc(Nc3ccc(O)cc3)ncc2F)cc1)c1ccccc1Cl
IC50 [2]: 0.85 µM | IC50 [3]: > 12 µM | IC50 [4]: > 30 µM | IC50 [5]: 1.4 µM | IC50 [6]: 7.2 µM

SMILES: O=C(Nc1cccc(F)c1)c1ccc(Nc2nc(Nc3ccc(O)cc3)ncc2F)cc1
IC50 [1]: 0.059 µM

SMILES: CN(C)C(=O)c1ccc(Nc2nc(Nc3ccc(O)cc3)ncc2F)cc1
IC50 [1]: 0.64 µM

SMILES: Cc1ccc(NC(=O)c2ccc(Nc3nc(Nc4ccc(O)cc4)ncc3F)cc2)cc1
IC50 [1]: 0.18 µM

SMILES: Cc1cccc(Nc2nc(Nc3ccc(O)cc3)ncc2F)c1
IC50 [1]: 0.18 µM

Further molecules by falling IC50 [1], results first:

IC50 [1]: 0.05 µM
SMILES: Cc1cccc(NC(=O)c2ccc(Nc3nc(Nc4ccc(O)cc4)ncc3F)cc2)c1

IC50 [1]: 0.049 µM
SMILES: CCCNC(=O)c1ccc(Nc2nc(Nc3ccc(O)cc3)ncc2F)cc1

IC50 [1]: 0.02 µM
SMILES: COc1ccccc1Nc1nc(Nc2ccc(O)cc2)ncc1F

IC50 [1]: 0.019 µM
SMILES: O=C(Nc1cccc(O)c1)c1ccc(Nc2nc(Nc3ccc(O)cc3)ncc2F)cc1

IC50 [1]: 0.014 µM
SMILES: COc1ccc(NC(=O)c2ccc(Nc3nc(Nc4ccc(O)cc4)ncc3F)cc2)cc1

IC50 [1]: 0.014 µM
SMILES: O=C(Nc1ccc(Nc2nc(Nc3ccc(O)cc3)ncc2F)cc1)c1ccccc1F

Activity [7]: 7% | Activity [8]: 96% | Activity [9]: 91% | Activity [10]: 60% | IC50 [2]: 0.87 µM | IC50 [3]: > 25 µM | Activity [11]: 64% | Activity [12]: 76% | Activity [13]: 31% | Activity [14]: 88% | IC50 [15]: 3.2 µM | Activity [16]: 44% | Activity [17]: 103% | Activity [18]: 57% | Activity [19]: 111% | Activity [20]: 1% | IC50 [4]: > 30 µM | Activity [21]: 54% | Activity [22]: 76% | Activity [23]: 100% | Activity [24]: 103% | Activity [25]: 40% | IC50 [1]: 0.01 µM | IC50 [5]: 1.9 µM | Activity [26]: 87% | Activity [27]: 57% | Activity [28]: 25% | Activity [29]: 90% | Activity [30]: 54% | Activity [31]: 100% | Activity [32]: 42% | IC50 [6]: 17 µM | Activity [33]: 104% | Activity [34]: 66% | IC50 [35]: 5 µM | Activity [36]: 6% | Activity [37]: 82% | Activity [38]: 102%
SMILES: O=C(Nc1ccccc1Cl)c1ccc(Nc2nc(Nc3ccc(O)cc3)ncc2F)cc1

IC50 [1]: 0.008 µM
SMILES: Oc1ccc(Nc2ncc(Cl)c(Nc3ccc(O)cc3)n2)cc1
